Source: ChEMBL document CHEMBL2311335, “Increased hydrophobicity and estrogenic activity of simple phenols with silicon and germanium-containing substituents” (J Med Chem, 2013)
Active and inactive are the calls of the source. No cut-off for these calls is given here.

Experiments:
[1] = Octanol-water partition coefficient, log P of the compound by HPLC analysis
[2] = Dissociation constant, pKa of the compound
MCF7 [3] = assay: Estrogenic activity in human MCF7 cells assessed as cell proliferation after 7 days by WST-8 assay; assay type: functional, cell-based
Procedure, shortened: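 Cells were seeded at 1.2 × 10³ per well in the same medium. Proliferation was read by WST-8 (2 h, absorbance at 450 nm). Viable cell number was plotted against log concentration and EC₅₀ taken from a sigmoidal fit.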

MCF7 [4] = assay: Estrogenic activity in human MCF7 cells assessed as cell proliferation at 10^-12 M to 10^-6 M after 7 days by WST-8 assay relative to estradiol; assay type: functional
[5] = target: T1, Estrogen receptor (Homo sapiens) (UniProt P03372); assay: (§1) Agonist activity at ER in human T47D-Kbluc cells at 10^-14 to 10^-7 M after 24 hrs by luciferase reporter gene assay; assay type: cell-based
T1 sequence (whole entry): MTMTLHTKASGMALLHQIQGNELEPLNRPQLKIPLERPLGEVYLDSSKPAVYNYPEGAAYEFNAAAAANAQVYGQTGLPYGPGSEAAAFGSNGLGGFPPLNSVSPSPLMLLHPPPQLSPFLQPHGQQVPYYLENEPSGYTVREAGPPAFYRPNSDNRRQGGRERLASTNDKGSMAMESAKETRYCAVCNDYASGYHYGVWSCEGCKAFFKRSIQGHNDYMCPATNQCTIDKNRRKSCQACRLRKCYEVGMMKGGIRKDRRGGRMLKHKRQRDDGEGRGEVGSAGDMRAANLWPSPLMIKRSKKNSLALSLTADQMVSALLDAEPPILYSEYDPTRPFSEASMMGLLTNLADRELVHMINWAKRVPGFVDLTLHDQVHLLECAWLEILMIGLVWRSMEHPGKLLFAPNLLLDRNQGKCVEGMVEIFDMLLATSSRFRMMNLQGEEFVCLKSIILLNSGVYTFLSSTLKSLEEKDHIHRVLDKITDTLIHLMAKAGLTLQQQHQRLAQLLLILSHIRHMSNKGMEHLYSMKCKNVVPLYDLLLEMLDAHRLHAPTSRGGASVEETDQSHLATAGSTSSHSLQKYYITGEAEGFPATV
Procedure, shortened: (§2)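 After 24 h at 37 °C, compounds were added at 10⁻¹⁴ to 10⁻⁷ M final in 0.1% DMSO final. After a further 24 h, Steady-Glo was added and luminescence read after 5 min.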

[6] = target: T1, Estrogen receptor (Homo sapiens); assay: Displacement of [3H]estradiol from human recombinant ER at 10^-8 to 10^-7 M after 14 to 18 hrs by scintillation counting analysis; settings: in the assay text read “10^-8 to 10^-4 M” for “10^-8 to 10^-7 M”
Procedure, shortened: (§3)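 Recombinant human ER was diluted in binding buffer (50 mM Tris pH 7.5, 10% glycerol, 0.1 mM BHA, 10 mM mercaptoethanol, 0.5% yeast extract) to 2–4 nM. It was incubated refrigerated for 14–18 h with 10⁻⁸ M [³H]estradiol final and 10⁻⁴–10⁻⁸ M competitor in DMSO. Bound ligand was captured on hydroxylapatite for 15 min at 0 °C, washed three times with Tris pH 7.3, and counted by scintillation. Run in duplicate.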

[7] = target: Estrogen receptor (Homo sapiens) (UniProt P03372); assay: (§4) Displacement of [3H]estradiol from human recombinant ER after 14 to 18 hrs by scintillation counting analysis; procedure, shortened: as §3
[8] = target: Estrogen receptor (Homo sapiens) (UniProt P03372); assay: as §1; assay type: cell-based; procedure, shortened: as §2; remark: listed apart in the source
[9] = target: T1, Estrogen receptor (Homo sapiens); assay: as §4; procedure, shortened: as §3; remark: listed apart in the source

| logP [1] | EC50 (MCF7 [3]; Homo sapiens, MCF7, 168 h) [nM] | Molecule | also measured |
| --- | --- | --- | --- |
| 4.64 | 41 | CC[Si](C)(C)c1ccc(O)cc1 |  |
| 5.71 |  | 4-Triethylgermylphenol [listing 1 of 2 here] | EC50 (MCF7 [3]; mcf7): 2.1 nM |
| 4.91 | 16 | C[Si](C)(c1ccccc1)c1ccc(O)cc1 |  |
| 6.97 |  | 4-Triphenylgermylphenol [listing 1 of 2 here] |  |
| 4.11 |  | 4-Trimethylgermylphenol | pKa [2]: 10.2; EC50 (MCF7 [3]; mcf7): 100 nM |

The remaining lines, values behind:

| Molecule | logP [1] | EC50 (MCF7 [3]; Homo sapiens, MCF7, 168 h) [nM] | also measured |
| --- | --- | --- | --- |
| C[Si](C)(C)c1ccc(O)cc1 | 4.12 | 63 | pKa [2]: 10.1 |
| CCC(C)(C)c1ccc(O)cc1 | 4.04 | 190 |  |
| Oc1ccc([Si](c2ccccc2)(c2ccccc2)c2ccccc2)cc1 | 6.83 |  | Emax (MCF7 [4]; MCF7, 168 h): 29% |
| CCC(CC)(CC)c1ccc(O)cc1 | 5.03 | 23 | Activity [5]: Active; inhibition [6]: Active |
| 4-Triethylgermylphenol [listing 2 of 2 here] |  |  | inhibition [7]: Dose-dependent effect; Activity [8]: Active |
| CC(C)(c1ccccc1)c1ccc(O)cc1 | 4.31 | 38 |  |
| CC[Si](CC)(CC)c1ccc(O)cc1 | 5.69 | 3.4 | inhibition [9]: Dose-dependent effect; Activity [5]: Active |
| CC(C)(C)c1ccc(O)cc1 |  | 870 |  |
| 4-Triphenylgermylphenol [listing 2 of 2 here] |  |  | Emax (MCF7 [4]): 47% |
| Oc1ccc(C(c2ccccc2)(c2ccccc2)c2ccccc2)cc1 | 6.25 |  | Emax (MCF7 [4]; MCF7, 168 h): 16% |
